Experimental data published in ChEMBL document CHEMBL4184290, “Design, synthesis, and discovery of 5-((1,3-diphenyl-1H-pyrazol-4-yl)methylene)pyrimidine-2,4,6(1H,3H,5H)-triones and related derivatives as novel inhibitors of mPGES-1” (Bioorg Med Chem Lett, 2018).

How the values were obtained:
[1] = target: T1, Prostaglandin E synthase (Homo sapiens) (UniProt O14684); experiment: Inhibition of human mPGES1 expressed in 293 cell microsomes at 10 uM preincubated for 15 mins followed by PGH2 substrate addition measured after 3 secs by enzyme immunoassay relative to control
T1 sequence (whole entry): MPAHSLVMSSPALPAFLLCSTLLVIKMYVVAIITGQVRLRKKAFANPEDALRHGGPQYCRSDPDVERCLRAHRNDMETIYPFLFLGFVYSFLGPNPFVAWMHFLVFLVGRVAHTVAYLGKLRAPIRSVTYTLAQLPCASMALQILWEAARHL
How it was run: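 Single-point screen at 10 μM against human mPGES-1, reported as % inhibition. Only compounds reaching the ≥70% cutoff went on to IC50 determination. Data are means ± SD from triplicate determinations.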

COX1/COX2 = experiment: Inhibition of ovine COX1/human COX2 assessed as reduction in PGF2alpha production at 100 uM preincubated for 10 mins followed by arachidonic acid substrate addition measured after 2 mins by colorimetric assay relative to control; settings: sheep (COX1) / human (COX2), ovine COX1/human COX2 enzyme, probe arachidonic acid
Prostaglandin E synthase = target: T2, Prostaglandin E synthase (Homo sapiens, UniProt O14684); experiment: Inhibition of human mPGES1 expressed in 293 cell microsomes preincubated for 15 mins followed by PGH2 substrate addition measured after 3 secs by enzyme immunoassay
T2 sequence (O14684 whole entry): T1 sequence (whole entry)
How it was run: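 Compounds were first screened against human mPGES-1 at 10 μM, and IC50 values were determined only for those giving ≥70% inhibition. Protein preparation and assay followed earlier reports. Values are means ± SD of single determinations run in triplicate.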

Compound: CCCCCCCCCCOc1ccc(-c2nn(-c3ccc(Cl)cc3)cc2C=C2C(=O)NC(=O)NC2=O)cc1
- inhibition [1]: > 70%

Compound: CCCCCCCCOc1ccc(-c2nn(-c3ccc(Cl)cc3)cc2C=C2C(=O)NC(=S)NC2=O)cc1
- inhibition [1]: > 70%
- inhibition at 2 min, 100 µM (COX1/COX2): 0%

Compound: CCOc1ccc(-c2nn(-c3ccc(Cl)cc3)cc2/C=C(\C#N)C(=O)O)cc1
- inhibition [1]: > 70%
- IC50 (Prostaglandin E synthase): 283 nM

Compound: CCCCCCOc1ccc(-c2nn(-c3ccc(Cl)cc3)cc2C=C(C#N)C#N)cc1
- inhibition [1]: 64%

Compound: CCOc1ccc(-c2nn(-c3ccc(Cl)cc3)cc2/C=C2/SC(=S)NC2=O)cc1
- inhibition [1]: > 70%
- IC50 (Prostaglandin E synthase): 1040 nM

Compound: CCOc1ccc(-c2nn(-c3ccc(Cl)cc3)cc2/C=C2/SC(=O)NC2=O)cc1
- inhibition [1]: > 70%
- IC50 (Prostaglandin E synthase): 1590 nM

Compound: CCOc1ccc(-c2nn(-c3ccc(Cl)cc3)cc2C=C2C(=O)NC(=S)NC2=O)cc1
- inhibition [1]: > 70%
- inhibition at 2 min, 100 µM (COX1/COX2): 1%

Compound: CCCCCCOc1ccc(-c2nn(-c3ccc(Cl)cc3)cc2/C=C2/SC(=O)N(CC(=O)O)C2=O)cc1
- inhibition [1]: > 70%
- IC50 (Prostaglandin E synthase): 36 nM
- inhibition at 2 min, 100 µM (COX1/COX2): 1.2%

Compound: O=C1NC(=O)C(=Cc2cn(-c3ccc(Cl)cc3)nc2-c2ccc(OCc3ccccc3)cc2)C(=O)N1
- inhibition [1]: > 70%
- IC50 (Prostaglandin E synthase): 598 nM

Compound: CCCCCCCCOc1ccc(-c2nn(-c3ccc(Cl)cc3)cc2C=C2C(=O)NC(=O)NC2=O)cc1
- inhibition [1]: > 70%

Compound: CCOc1ccc(-c2nn(-c3ccc(Cl)cc3)cc2/C=C2/SC(=O)N(CC(=O)O)C2=O)cc1
- inhibition [1]: > 70%
- IC50 (Prostaglandin E synthase): 41 nM
- inhibition at 2 min, 100 µM (COX1/COX2): 6.8%

Compound: O=C1NC(=S)NC(=O)C1=Cc1cn(-c2ccc(Cl)cc2)nc1-c1ccccc1
- inhibition [1]: > 70%
- IC50 (Prostaglandin E synthase): 561 nM

Compound: CCCCCCOc1ccc(-c2nn(-c3ccc(Cl)cc3)cc2/C=C(\C#N)C(=O)O)cc1
- inhibition [1]: > 70%
- IC50 (Prostaglandin E synthase): 83 nM
- inhibition at 2 min, 100 µM (COX1/COX2): 19%

Compound: CCOc1ccc(-c2nn(-c3ccc(Cl)cc3)cc2C=C2C(=O)NC(=O)NC2=O)cc1
- inhibition [1]: > 70%

Compound: CCCCCCOc1ccc(-c2nn(-c3ccc(Cl)cc3)cc2/C=C(\C#N)C(N)=O)cc1
- inhibition [1]: 14%

Compound: CCOc1ccc(-c2nn(-c3ccc(Cl)cc3)cc2/C=C(\C#N)C(N)=O)cc1
- inhibition [1]: 32%

Compound: CCCCCCOc1ccc(-c2nn(-c3ccc(Cl)cc3)cc2/C=C2/SC(=S)NC2=O)cc1
- inhibition [1]: > 70%
- IC50 (Prostaglandin E synthase): 1730 nM

Compound: O=C1NC(=O)C(=Cc2cn(-c3ccc(Cl)cc3)nc2-c2ccccc2)C(=O)N1
- inhibition [1]: > 70%
- IC50 (Prostaglandin E synthase): 337 nM

Compound: CCCCCCCCCCOc1ccc(-c2nn(-c3ccc(Cl)cc3)cc2C=C2C(=O)NC(=S)NC2=O)cc1
- inhibition [1]: > 70%
- inhibition at 2 min, 100 µM (COX1/COX2): 11%

Compound: CCOc1ccc(-c2nn(-c3ccc(Cl)cc3)cc2C=C(C#N)C#N)cc1
- inhibition [1]: 51%

Compound: O=C1NC(=S)NC(=O)C1=Cc1cn(-c2ccc(Cl)cc2)nc1-c1ccc(OCc2ccccc2)cc1
- inhibition [1]: > 70%
- IC50 (Prostaglandin E synthase): 797 nM

Compound: CCCCOc1ccc(-c2nn(-c3ccc(Cl)cc3)cc2C=C2C(=O)NC(=S)NC2=O)cc1
- inhibition [1]: > 70%
- inhibition at 2 min, 100 µM (COX1/COX2): 4.4%

Compound: CCCCOc1ccc(-c2nn(-c3ccccc3)cc2C=C2C(=O)NC(=S)NC2=O)cc1
- inhibition [1]: > 70%
- inhibition at 2 min, 100 µM (COX1/COX2): 16%

Compound: CCCCOc1ccc(-c2nn(-c3ccccc3)cc2C=C2C(=O)NC(=O)NC2=O)cc1
- inhibition [1]: > 70%

Compound: CCCCCCOc1ccc(-c2nn(-c3ccc(Cl)cc3)cc2/C=C2/SC(=O)NC2=O)cc1
- inhibition [1]: > 70%
- IC50 (Prostaglandin E synthase): 1390 nM

Compound: CCCCCCOc1ccc(-c2nn(-c3ccc(Cl)cc3)cc2C=C2C(=O)NC(=S)NC2=O)cc1
- inhibition [1]: > 70%
- inhibition at 2 min, 100 µM (COX1/COX2): 0.7%

Compound: CCCCOc1ccc(-c2nn(-c3ccc(Cl)cc3)cc2C=C2C(=O)NC(=O)NC2=O)cc1
- inhibition [1]: > 70%

Compound: CCCCCCOc1ccc(-c2nn(-c3ccc(Cl)cc3)cc2C=C2C(=O)NC(=O)NC2=O)cc1
- inhibition [1]: > 70%
